According to article PMC3535304 (Bioorganic & medicinal chemistry, 2012):
“Also recorded” adds a separate entry of the source. Read-outs that look alike come from different tables or passages of the source.

Columns and labels:
[1] = tested on: LoVo^Doxo cells; settings: IC50 LoVo^Doxo / IC50 LoVo; ref [8]; cited from earlier work
[2] = tested on: LoVo cells; settings: read-out: IC50 (cell growth inhibition), ref [8]; cited from earlier work
[3] = target: bovine brain tubulin (Bos taurus, UniProt P81947+Q6B856); assay: Inhibition of tubulin polymerization; assay type: biochemical; settings: read-out: Tubulin assembly IC50; tubulin at 10 μM, 20 min incubation
Sequence of bovine brain tubulin (Q6B856 whole entry): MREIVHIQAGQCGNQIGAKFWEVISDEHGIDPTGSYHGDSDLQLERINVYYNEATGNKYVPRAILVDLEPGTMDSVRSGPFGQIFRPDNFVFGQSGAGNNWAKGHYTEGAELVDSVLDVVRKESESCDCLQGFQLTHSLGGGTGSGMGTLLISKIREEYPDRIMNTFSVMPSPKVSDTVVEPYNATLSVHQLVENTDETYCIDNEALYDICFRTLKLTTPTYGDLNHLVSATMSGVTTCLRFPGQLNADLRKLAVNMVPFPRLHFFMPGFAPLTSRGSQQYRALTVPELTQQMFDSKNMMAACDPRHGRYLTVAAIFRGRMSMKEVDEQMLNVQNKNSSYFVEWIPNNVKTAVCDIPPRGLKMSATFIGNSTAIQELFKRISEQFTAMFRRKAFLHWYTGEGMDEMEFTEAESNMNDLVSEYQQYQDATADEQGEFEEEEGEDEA
Sequence of bovine brain tubulin (P81947 whole entry): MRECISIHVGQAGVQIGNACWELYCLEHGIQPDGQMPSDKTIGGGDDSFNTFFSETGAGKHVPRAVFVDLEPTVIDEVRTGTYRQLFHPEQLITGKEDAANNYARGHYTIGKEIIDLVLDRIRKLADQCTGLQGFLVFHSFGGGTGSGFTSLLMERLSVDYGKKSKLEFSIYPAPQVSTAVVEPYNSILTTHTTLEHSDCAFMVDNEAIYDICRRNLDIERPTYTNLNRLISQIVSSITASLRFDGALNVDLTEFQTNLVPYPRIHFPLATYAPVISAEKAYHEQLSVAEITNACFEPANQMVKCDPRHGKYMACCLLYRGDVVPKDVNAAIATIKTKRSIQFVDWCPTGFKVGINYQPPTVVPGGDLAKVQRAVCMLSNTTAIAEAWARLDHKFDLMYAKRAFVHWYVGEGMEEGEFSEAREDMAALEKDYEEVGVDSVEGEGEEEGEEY

[4] = tested on: HT-29 cells; settings: read-out: IC50 (cell growth inhibition); HT-29, mean ± SE; ref [12]; cited from earlier work
[5] = tested on: HL-60 cells; settings: read-out: IC50 (cell growth inhibition); HL-60, mean ± SE; ref [12]; cited from earlier work
[6] = tested on: HeLa cells; settings: read-out: IC50 (cell growth inhibition), mean ± SE, ref [12]; cited from earlier work
[7] = tested on: Jurkat cells; settings: read-out: IC50 (cell growth inhibition), mean ± SE, ref [12]; cited from earlier work
[8] = tested on: MCF-7 cells; settings: read-out: IC50 (cell growth inhibition); MCF-7, mean ± SE; ref [12]; cited from earlier work
[9] = tested on: A549 cells; settings: read-out: IC50 (cell growth inhibition), cited from earlier work
[10] = tested on: HT-29 cells; assay: In vitro antiproliferative assay; assay type: cell-based, human; settings: 3d vs 2d, 3e vs 2e
[11] = tested on: CEM cells; assay: Cell growth inhibition, parental line of drug resistant pair; assay type: cell-based; settings: Homo sapiens, CCRF-CEM, read-out: IC50 (cell growth inhibition)
[12] = tested on: CEM^Vbl100 cells; assay: Cell growth inhibition, drug resistant cell line; assay type: cell-based; settings: Homo sapiens, CEM/VBL100, read-out: IC50 (cell growth inhibition)
Procedure, shortened: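 Growth inhibition was read by MTT after 72 h exposure to a range of test-compound concentrations at 37 °C in 5% CO₂. DMSO was ≤0.25% final.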

[13] = tested on: caspase-8; assay: Western blot analysis in HeLa cells; assay type: cell-based, human; settings: 24 or 48 h
Procedure, shortened: (§1)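 HeLa cells were exposed to test compound for 24 or 48 h, washed in cold PBS, and lysed on ice for 30 min. Cleared lysate (20 μg protein, BCA) was run on 7.5–15% SDS-PAGE and moved to PVDF. Primary antibodies (2 h, room temperature) were procaspase-2, cleaved caspase-8, cleaved caspase-3, PARP and cyclin B1, followed by peroxidase secondary and ECL. Membranes were reprobed for β-actin.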

[14] = tested on: caspase-2; assay: Western blot analysis in HeLa cells; assay type: cell-based, human; settings: 24 or 48 h
Procedure, shortened: as §1

[15] = tested on: HeLa cells; assay: Annexin-V/PI apoptosis assay; assay type: cell-based, human; settings: 250 or 500 nM, 24 or 48 h
Procedure, shortened: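 HeLa cells exposed to test compound for 24 or 48 h, then labelled with annexin-V-FITC (kit protocol) and propidium iodide together. Red (PI) and green (FITC) fluorescence read by flow cytometry. Maximum DMSO 0.25%. Mean ± SEM of three independent experiments.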

[16] = tested on: mitochondrial polarization and ROS production; assay: Mitochondrial functions; assay type: cell-based; settings: data not shown
[17] = tested on: HeLa cells; assay: Flow cytometric analysis of cell cycle distribution; assay type: cell-based, human; settings: 24 h, range tested 31 to 500 nM
Procedure, shortened: (§2)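 Exponentially growing cells (5 × 10⁵) were treated 24 h with test compound at 31–500 nM. They were then fixed in ice-cold 70% ethanol and treated with lysis buffer containing RNase A and 0.1% Triton X-100. DNA was stained with propidium iodide and content measured by flow cytometry, with cycle phases taken from DNA histograms. Mean ± SEM of three independent experiments.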

[18] = tested on: caspase-3; assay: Western blot analysis in HeLa cells; assay type: cell-based, human; settings: 24 and 48 h
Procedure, shortened: as §1

[19] = tested on: Jurkat cells; assay: Flow cytometric analysis of cell cycle distribution; assay type: cell-based, human; settings: 24 h
Procedure, shortened: as §2

[20] = tested on: caspase-9; assay: Western blot analysis in HeLa cells; assay type: cell-based, human; settings: data not shown
[21] = tested on: A549-T12 cells; settings: ref [8], cited from earlier work
[22] = tested on: Jurkat cells; assay: In vitro antiproliferative assay; assay type: cell-based; settings: Homo sapiens, 72 h, read-out: IC50 (cell growth inhibition)
Procedure, shortened: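 Jurkat cells were grown in RPMI-1640 with 10% FBS, penicillin G (115 units/mL) and streptomycin (115 μg/mL). Cells were seeded at 8 × 10³ per well and held 18 h at 37 °C in 5% CO₂. Medium was then replaced with fresh medium containing the test compound (DMSO ≤0.25% final) at various concentrations for 72 h. Viability was read by MTT.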

[23] = tested on: MCF-7 cells; assay: In vitro antiproliferative assay; assay type: cell-based, human; settings: 3e vs 2e, 3b vs 2b
[24] = tested on: cyclin B; assay: Western blot analysis in HeLa cells; assay type: cell-based, human; settings: 48 h
Procedure, shortened: as §1

[25] = tested on: six human cancer cell lines (HeLa, A549, HL-60, Jurkat, MCF-7, HT-29); assay: Antiproliferative activity across the panel of six human cancer cell lines; assay type: cell-based; settings: read-out: IC50 values against the six cell lines (range)
Procedure, shortened: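 Jurkat and HL-60 cells were grown in RPMI-1640; MCF-7, A549, HeLa and HT-29 in DMEM; all media had 10% FBS plus penicillin/streptomycin. Cells were seeded at 8 × 10³/well, held 18 h at 37 °C in 5% CO₂, then given fresh medium with test compound (DMSO stocks, ≤0.25% final) for 72 h. Viability was read by MTT. […] Mean ± SE, ≥3 experiments.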

Row | Compound | IC50 [3] [nM] | IC50 [4] [nM] | IC50 [5] [nM] | IC50 [6] [nM] | IC50 [7] [nM] | IC50 [8] [nM] | IC50 ([9]; A549, mean ± SE, ref [12]) [nM] | other results
1 | COc1cccc2c1C(=O)c1c(O)c3c(c(O)c1C2=O)C[C@@](O)(C(=O)CO)C[C@@H]3O[C@H]1C[C@H](N)[C@H](O)[C@H](C)O1 [Doxorubicin] |  |  |  |  |  |  |  | Resistance ratio [1]: 109.6; IC50 [2]: 120 ± 30 nM
2 | CCOc1ccc(-c2sc(N)nc2-c2cc(OC)c(OC)c(OC)c2)cc1 [2e] | 610 ± 50 | 38.2 ± 11.4 | 0.9 ± 0.3 | 0.03 ± 0.005 | 0.14 ± 0.05 | 44 ± 6.3 | 0.09 ± 0.01 | 
3 | CNc1nc(-c2cc(OC)c(OC)c(OC)c2)c(-c2ccc(OC)cc2)s1 [3d, 4-(3,4,5-Trimethoxyphenyl)-5-(4-methoxyphenyl)-N-methylthiazol-2-amine] |  |  |  |  |  |  |  | fold more potent than 2-amino counterpart [10]: 2 fold
4 | COc1cc(-c2nc(N)sc2-c2ccc(C)cc2)cc(OC)c1OC [2b] | 440 ± 10 | 12.4 ± 5.1 | 3.9 ± 1.1 | 0.73 ± 0.2 | 3.9 ± 0.6 | 280 ± 69.8 | 42.8 ± 5.7 | 
5 | COc1cc(-c2nc(N)sc2-c2ccc3ccccc3c2)cc(OC)c1OC [2a] | 740 ± 10 | 23.9 ± 3.9 | 2.7 ± 0.3 | 1.6 ± 0.6 | 3.3 ± 0.9 | 51.2 ± 9.2 | 3.8 ± 0.6 | 
6 | COc1ccc(-c2sc(N)nc2-c2cc(OC)c(OC)c(OC)c2)cc1 [2d] | 1100 ± 70 | 11.7 ± 3.9 | 3.2 ± 1.2 | 2.3 ± 0.2 | 2.1 ± 0.4 | 60.9 ± 8.4 | 20.2 ± 1.7 | 
7 | CC[C@]1(O)C[C@@H]2CN(CCc3c([nH]c4ccccc34)[C@@](C(=O)OC)(c3cc4c(cc3OC)N(C)[C@H]3[C@@](O)(C(=O)OC)[C@H](OC(C)=O)[C@]5(CC)C=CCN6CC[C@]43[C@@H]65)C2)C1 [Vinblastine] |  |  |  |  |  |  |  | IC50 [11]: 0.8 ± 0.1 nM; IC50 [12]: 205 ± 46 nM
8 | COc1cc(-c2nc(C)sc2-c2ccc3ccccc3c2)cc(OC)c1OC [3k, 4-(3,4,5-Trimethoxyphenyl)-2-methyl-5-(naphthalen-2-yl)thiazole] |  |  |  |  |  |  |  | caspase-8 activation (appearance of cleavage product) [13]: clear caspase-8 and caspase-2 activation; caspase-2 activation (disappearance of uncleaved protein) [14]: clear caspase-8 and caspase-2 activation; induction of apoptotic (annexin-V positive) cells [15]: significant induction of apoptotic cells; effect on mitochondrial polarization and ROS production [16]: only slightly affected; concentration at which G2/M accumulation was first observed [17]: 125 nM; caspase-3 activation [18]: clear activation of caspase-3; cleavage of caspase-3 substrate PARP [18]: cleavage of the caspase-3 substrate PARP; concentration at which G2/M accumulation was first observed [19]: 125 nM; caspase-9 activation [20]: did not induce activation of caspase-9
9 | CC(=O)O[C@H]1C(=O)[C@@]2(C)[C@H]([C@H](OC(=O)c3ccccc3)[C@]3(O)C[C@H](OC(=O)[C@H](O)[C@@H](NC(=O)c4ccccc4)c4ccccc4)C(C)=C1C3(C)C)[C@]1(OC(C)=O)CO[C@@H]1C[C@@H]2O [Taxol] |  |  |  |  |  |  |  | Resistance ratio ([21]; IC50 A549-T12 / IC50 A549): 10.4; IC50 ([21]; read-out: IC50 (cell growth inhibition), A549-T12): 75.2 ± 12.5 nM; IC50 ([9]; A549, ref [8]): 7.2 ± 0.1 nM
10 | COc1ccc(/C=C\c2cc(OC)c(OC)c(OC)c2)cc1O [CA-4, Combretastatin A-4] |  |  |  |  |  |  |  | IC50 [22]: 5 ± 0.6 nM
11 | COc1cc(-c2nc(N)sc2-c2ccc(C(F)(F)F)cc2)cc(OC)c1OC [2c] |  | 221 ± 50.2 | 5.1 ± 1.1 | 3.2 ± 0.4 | 8.5 ± 1.2 | 0.4 ± 0.1 | 357 ± 65 | 
12 | CNc1nc(-c2cc(OC)c(OC)c(OC)c2)c(-c2ccc(C)cc2)s1 [3b, 4-(3,4,5-Trimethoxyphenyl)-N-methyl-5-p-tolylthiazol-2-amine] |  |  |  |  |  |  |  | fold more potent than 2-amino counterpart [23]: ~28 fold
13 | CCOc1ccc(-c2sc(NC)nc2-c2cc(OC)c(OC)c(OC)c2)cc1 [3e, 5-(4-Ethoxyphenyl)-4-(3,4,5-trimethoxyphenyl)-N-methylthiazol-2-amine] |  |  |  |  |  |  |  | caspase-8 activation (appearance of cleavage product) [13]: clear caspase-8 and caspase-2 activation; caspase-2 activation (disappearance of uncleaved protein) [14]: clear caspase-8 and caspase-2 activation; induction of apoptotic (annexin-V positive) cells [15]: Analogous behaviour but with a stronger effect; fold more potent than 2-amino counterpart [10]: 10 fold; effect on mitochondrial polarization and ROS production [16]: did not cause mitochondrial depolarization; also recorded: only slightly affected; concentration at which G2/M accumulation was first observed [17]: 31 nM; cyclin B expression [24]: slight decrease; IC50 [25]: 1.7 to 38 nM; caspase-3 activation [18]: clear activation of caspase-3; cleavage of caspase-3 substrate PARP [18]: cleavage of the caspase-3 substrate PARP; caspase-9 activation [20]: did not induce activation of caspase-9
